Laboratory results as given in ChEMBL document CHEMBL1123678, “Octahydropyrazino[2',3':3,4]pyrido[1,2-a]indoles. A new class of potent antihypertensive agents” (1987).
The source made the active and inactive calls. The rule behind the calls is not given here.

What was measured:
Rattus norvegicus [1] = experiment: Vasopressor responses to epinephrine as a measure of the alpha-1-adrenoceptor blocking activity at 0.5 mg/kg administered orally was reported to be antagonized; assay type: functional, organism-based; design: dose 0.5 mg/kg
Rattus norvegicus [2] = experiment: Antihypertensive activity was determined in cannulated spontaneously hypertensive rats(SHR) and maximum decrease of mean arterial blood pressure (MABP) at 50 mg/kg oral dose; assay type: functional, Artery
In short: (§1)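 Cannulated SHR given compound by gastric gavage in 0.5% methylcellulose (5 mL/kg), doses 0.1–50 mg/kg, 4–8 animals per dose, after 1-h equilibration. MABP recorded for 4 h; maximal % decrease reported with time to peak effect. Significance by two-way analysis of variance.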

Rattus norvegicus [3] = experiment: Antihypertensive activity was determined in cannulated spontaneously hypertensive rats(SHR) and maximum decrease of mean arterial blood pressure (MABP) at 0.5 mg/kg oral dose; assay type: functional, Artery; in short: as §1
Rattus norvegicus [4] = experiment: Antihypertensive activity was determined in cannulated spontaneously hypertensive rats(SHR) and marked bradycardia was reported at a dose of 50 mg/kg; assay type: functional, organism-based; design: dose 50 mg/kg
Rattus norvegicus [5] = experiment: Antihypertensive activity was determined in cannulated spontaneously hypertensive rats(SHR) and maximum decrease of mean arterial blood pressure (MABP) at 5 mg/kg oral dose; assay type: functional, Artery; in short: as §1
Rattus norvegicus [6] = experiment: Antihypertensive activity was determined in cannulated spontaneously hypertensive rats(SHR) and maximum decrease of mean arterial blood pressure (MABP) at 10 mg/kg oral dose; assay type: functional, Artery; in short: as §1
Rattus norvegicus [7] = experiment: Antihypertensive activity was determined in cannulated spontaneously hypertensive rats(SHR) and maximum decrease of mean arterial blood pressure (MABP) at 2.5 mg/kg oral dose; assay type: functional, Artery; in short: as §1
Rattus norvegicus [8] = experiment: Vasopressor responses to epinephrine as a measure of the alpha-1-adrenoceptor blocking activity at 2.5 mg/kg administered orally was reported to be reversed; assay type: functional, organism-based; design: dose 2.5 mg/kg
Rattus norvegicus [9] = experiment: Vasopressor responses to epinephrine as a measure of the alpha-1-adrenoceptor blocking activity at 10 mg/kg administered orally was reported to be reversed; assay type: functional, organism-based; design: dose 10 mg/kg
Rattus norvegicus [10] = experiment: Vasopressor responses to epinephrine as a measure of the alpha-1-adrenoceptor blocking activity at 1 mg/kg administered orally was reported to be reversed; assay type: functional, organism-based; design: dose 1 mg/kg
Rattus norvegicus [11] = experiment: Antihypertensive activity was determined in cannulated spontaneously hypertensive rats(SHR) and marked bradycardia was reported at a dose of 10 mg/kg; assay type: functional, organism-based; design: dose 10 mg/kg
Rattus norvegicus [12] = experiment: Antihypertensive activity was determined in cannulated spontaneously hypertensive rats(SHR) and maximum decrease of mean arterial blood pressure (MABP) at 1 mg/kg oral dose; assay type: functional, Artery; in short: as §1
Rattus norvegicus [13] = experiment: Antihypertensive activity was determined in cannulated spontaneously hypertensive rats(SHR) and maximum decrease of mean arterial blood pressure (MABP) at 25 mg/kg oral dose; assay type: functional, Artery; in short: as §1
Rattus norvegicus [14] = experiment: Antihypertensive activity was determined in cannulated spontaneously hypertensive rats(SHR) and activity rating was given with respect to MABP values at 25 mg/kg oral dose;lowering MABP by 20-30% at 5 mg/kg and by 10-20% at 1-2.5 mg/kg; assay type: functional, organism-based
In short: (§2)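 Cannulated SHR dosed orally (gavage) in 0.5% methylcellulose, 5 mL/kg; 4–8 rats per dose. MABP monitored 4 h, maximal change taken. Rating scale: 0 = no significant activity at 50 mg/kg, stepping up to 6 = MABP fall >40% at 10 mg/kg and 10–20% at 0.25–1 mg/kg, based on % MABP decreases at set doses.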

Rattus norvegicus [15] = experiment: Vasopressor responses to epinephrine as a measure of the alpha-1-adrenoceptor blocking activity at 2.5 mg/kg administered orally was reported to be antagonized; assay type: functional, organism-based; design: dose 2.5 mg/kg; conditions: filed as antagonist
Rattus norvegicus [16] = experiment: Vasopressor responses to epinephrine as a measure of the alpha-1-adrenoceptor blocking activity at 5 mg/kg administered orally was reported to be antagonized; assay type: functional, organism-based; design: dose 5 mg/kg; conditions: filed as antagonist
Rattus norvegicus [17] = experiment: Vasopressor responses to epinephrine as a measure of the alpha-1-adrenoceptor blocking activity at 25 mg/kg administered orally was reported to be antagonized; assay type: functional, organism-based; design: dose 25 mg/kg; conditions: filed as antagonist
Rattus norvegicus [18] = experiment: Antihypertensive activity was determined in cannulated spontaneously hypertensive rats(SHR) and heart rate response was reported to reduce by 10-25% after 4 hr at a peroral dose of 5 mg/kg; assay type: functional, organism-based; design: dose 5 mg/kg
Rattus norvegicus [19] = experiment: Antihypertensive activity was determined in cannulated spontaneously hypertensive rats(SHR) and marked bradycardia was reported at a dose of 25 mg/kg; assay type: functional, organism-based; design: dose 25 mg/kg
Rattus norvegicus [20] = experiment: Vasopressor responses to epinephrine as a measure of the alpha-1-adrenoceptor blocking activity at 10 mg/kg administered orally was reported to be antagonized; assay type: functional, organism-based; design: dose 10 mg/kg
Rattus norvegicus [21] = experiment: Antihypertensive activity was determined in cannulated spontaneously hypertensive rats(SHR) and heart rate response was reported to reduce by 10-25% after 4 hr at a peroral dose of 10 mg/kg; assay type: functional, organism-based; design: dose 10 mg/kg
Rattus norvegicus [22] = experiment: Antagonism of vasopressor responses to epinephrine as a measure of the alpha-1-adrenoceptor blocking activity at 10 mg/kg administered orally was reported to have no change; assay type: functional, organism-based; design: dose 10 mg/kg
Rattus norvegicus [23] = experiment: Vasopressor responses to epinephrine as a measure of the alpha-1-adrenoceptor blocking activity at 10 mg/kg administered orally was reported to have no change; assay type: functional, organism-based; design: dose 10 mg/kg
Rattus norvegicus [24] = experiment: Antihypertensive activity was determined in cannulated spontaneously hypertensive rats(SHR) and activity rating was given with respect to MABP values at 10 mg/kg oral dose;a decrease of MABP by >40% at 10 mg/kg and by 10-207; assay type: functional, organism-based; in short: as §2

CCN1CCN(C(C)C)C2CCn3c(c(C)c4cc(OC)ccc43)C21.Cl.Cl (stereo not given)
Activity (Rattus norvegicus [1]): Vasopressor response antagonized
Decrease in MABP (Rattus norvegicus [2]): 43%
Decrease in MABP (Rattus norvegicus [3]): 8%
HR (Rattus norvegicus [4]): Heart rate response was reported to reduce by 10-25% after 4 hr at a peroral dose of 5.0 mg/kg
Decrease in MABP (Rattus norvegicus [5]): 33%

Br.CCCN1CCN(CC)C2CCn3c(c(C)c4ccccc43)C21 (stereo not given)
Decrease in MABP (Rattus norvegicus [6]): 42%
Decrease in MABP (Rattus norvegicus [7]): 24%
Activity (Rattus norvegicus [8]): Vasopressor response reversed
Activity (Rattus norvegicus [9]): Vasopressor response reversed
Activity (Rattus norvegicus [10]): Vasopressor response reversed
HR (Rattus norvegicus [11]): Heart rate response was reported to reduce by 10-25% after 4 hr at a peroral dose of 1.0 mg/kg
Decrease in MABP (Rattus norvegicus [12]): 13%

O=C(NC1CCN(CCc2c[nH]c3ccccc23)CC1)c1ccccc1 [INDORAMIN]
Decrease in MABP (Rattus norvegicus [7]): 12%
Decrease in MABP (Rattus norvegicus [13]): 40%
Activity rating (Rattus norvegicus [14]): Active
Activity (Rattus norvegicus [15]): Antagonist
Activity (Rattus norvegicus [16]): Antagonist
Activity (Rattus norvegicus [17]): Antagonist
HR (Rattus norvegicus [18]): Active
Decrease in MABP (Rattus norvegicus [5]): 29%
HR (Rattus norvegicus [19]): Active

Cc1c2n(c3ccccc13)CCC1C2NCCN1C(C)C.Cl.Cl (stereo not given)
Decrease in MABP (Rattus norvegicus [6]): 12%
Activity (Rattus norvegicus [20]): Vasopressor response antagonized

CCN1CCN(C(C)C)C2CCn3c(c(C)c4cc(Br)ccc43)C21.Cl.Cl (stereo not given)
Decrease in MABP (Rattus norvegicus [2]): 20%

CCCCN1CCN(CC)C2CCn3c(c(C)c4ccccc43)C21.Cl.Cl (stereo not given)
HR (Rattus norvegicus [21]): Heart rate response was reported to reduce by 10-25% after 4 hr at a peroral dose of 10 mg/kg
Decrease in MABP (Rattus norvegicus [6]): 36%
Activity (Rattus norvegicus [9]): Vasopressor response reversed
Activity (Rattus norvegicus [10]): Vasopressor response reversed
Decrease in MABP (Rattus norvegicus [12]): 16%

Cc1c2n(c3ccccc13)CCC1C2N(C)CCN1C (stereo not given)
Decrease in MABP (Rattus norvegicus [6]): 23%
Decrease in MABP (Rattus norvegicus [5]): 13%

CCN1CCNC2CCn3c(c(C)c4ccccc43)C21 (stereo not given)
HR (Rattus norvegicus [21]): Heart rate response was reported to reduce by 10-25% after 4 hr at a peroral dose of 10 mg/kg
Decrease in MABP (Rattus norvegicus [6]): 14%
Activity (Rattus norvegicus [22]): inactive

Cc1c2n(c3ccccc13)CCC1C2NCCN1CCOc1ccccc1 (stereo not given)
Decrease in MABP (Rattus norvegicus [6]): 7%
Activity (Rattus norvegicus [23]): inactive

COc1cc2nc(N3CCN(C(=O)c4ccco4)CC3)nc(N)c2cc1OC [PRAZOSIN]
Decrease in MABP (Rattus norvegicus [6]): 49%
Decrease in MABP (Rattus norvegicus [3]): 35%
Decrease in MABP (Rattus norvegicus [12]): 46%
Activity rating (Rattus norvegicus [24]): Active
